Assay results taken from ChEMBL document CHEMBL1124161, “4-Hydroxy-3-quinolinecarboxamides with antiarthritic and analgesic activities” (J Med Chem, 1988).
Active and inactive are the calls of the source. No cut-off for these calls is given here.

How the values were obtained:
Mus musculus = test: Analgesic activity against acetic acid induced writhing test in mouse after peroral administration; type: functional
Rattus norvegicus [1] = test: Antiinflammatory activity against carrageenan-induced foot edema in rat after peroral administration at 25 mg/kg; IA=Inactive; type: functional, organism-based; design: dose 25 mg/kg
Rattus norvegicus [2] = test: Anti-arthritis activity against adjuvant-induced arthritis in rats after peroral administration; type: functional
How it was run: (§1)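 Groups of five male Lewis rats, 40–50 days old, given intraplantar injection in right hind paw of 0.6 mg Mycobacterium butyricum in 0.1 mL Bayol 55. Drug given in food from adjuvant day to day 17. Injected and noninjected hind paw volumes measured day 17 against normal controls. ED50 by least-squares curve fitting or Litchfield–Wilcoxon probit.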

Rattus norvegicus [3] = species: Rattus norvegicus; test: Antiarthritis activity against adjuvant-induced arthritis in rats; type: functional; how it was run: as §1
[4] = Mus musculus, po, read-out: ED50
[5] = Rattus norvegicus, po, read-out: ED50

| Structure (SMILES) | ED50 (Mus musculus; [4]) | further results |
| --- | --- | --- |
| O=C(Nc1nc2ccccc2s1)c1c(C(Cl)Cl)nc2c(C(F)(F)F)cccc2c1O | > 25 mg/kg | ED50 (Rattus norvegicus [1]): inactive |
| CCCC(=O)OC(CC)c1nc2c(C(F)(F)F)cccc2c(O)c1C(=O)Nc1nccs1 (centres undefined) | 4 mg/kg | ED50 (Rattus norvegicus [2]; [5]): 1.3 mg/kg |
| CC(C)c1ccc2ncc(C(=O)Nc3nccs3)c(O)c2c1 | 25 mg/kg |  |
| CCC(=O)OC(c1nc2c(C(F)(F)F)cccc2c(O)c1C(=O)Nc1nccs1)C(C)C (centres undefined) | > 100 mg/kg | ED50 (Rattus norvegicus [2]; [5]): ≥ 5 mg/kg |
| O=C(Nc1ccccn1)c1cnc2c(C(F)(F)F)cccc2c1O | > 50 mg/kg |  |
| O=C(Nc1ccccn1)c1c(C(F)(F)F)nc2c(C(F)(F)F)cccc2c1O | > 20 mg/kg |  |
| O=C(Nc1ncc[nH]1)c1cnc2c(C(F)(F)F)cccc2c1O | 18 mg/kg |  |
| CC(C)c1nc2c(C(F)(F)F)cccc2c(O)c1C(=O)Nc1nccs1 | 5 mg/kg |  |
| CCCC(O)c1nc2c(C(F)(F)F)cccc2c(O)c1C(=O)Nc1nccs1 (centres undefined) | 20 mg/kg | ED50 (Rattus norvegicus [3]): ≥ 20 mg/kg |
| CCc1nc2c(C(F)(F)F)cccc2c(O)c1C(=O)Nc1cc(C)on1 | > 50 mg/kg |  |
| O=C(Nc1nccs1)c1c(C(Cl)Cl)nc2cc(Cl)ccc2c1O | > 100 mg/kg |  |
| O=C(NC1CCCCC1)c1cnc2c(C(F)(F)F)cccc2c1O | > 50 mg/kg |  |
| O=C(Nc1nccs1)c1c(C(F)(F)F)nc2ccccc2c1O | 8 mg/kg |  |
| Cn1ccnc1NC(=O)c1c(C(Cl)Cl)nc2c(C(F)(F)F)cccc2c1O | > 25 mg/kg | ED50 (Rattus norvegicus [1]): inactive |
| CCc1nc2c(C(F)(F)F)cccc2c(O)c1C(=O)Nc1nccs1 | 3 mg/kg |  |
| O=C(NC1=NCCS1)c1cnc2c(C(F)(F)F)cccc2c1O | 15 mg/kg |  |
| CCC(OC(=O)C(C)(C)C)c1nc2c(C(F)(F)F)cccc2c(O)c1C(=O)Nc1nccs1 (centres undefined) |  | ED50 (Rattus norvegicus [2]; [5]): 15 mg/kg |
| CCC(OC(=O)c1ccccc1)c1nc2c(C(F)(F)F)cccc2c(O)c1C(=O)Nc1nccs1 (centres undefined) | > 100 mg/kg | ED50 (Rattus norvegicus [2]; [5]): > 5 mg/kg |
| CC(O)c1nc2c(C(F)(F)F)cccc2c(O)c1C(=O)Nc1ccccn1 (centres undefined) | > 50 mg/kg |  |
| CCC(O)c1nc2c(C(F)(F)F)cccc2c(O)c1C(=O)Nc1nccs1 (stereo in doubt; 91) |  | ED50 (Mus musculus): 1.8 mg/kg; ED50 (Rattus norvegicus [2]): 0.5 mg/kg |
| Cc1nc2c(C(F)(F)F)cccc2c(O)c1C(=O)Nc1ccccn1 | 5 mg/kg |  |
| Cc1nc2c(C(F)(F)F)cccc2c(O)c1C(=O)Nc1nccs1 | 4 mg/kg |  |
| O=C(Nc1nccs1)c1c(C(F)(F)F)nc2c(Cl)ccc(C(F)(F)F)c2c1O | > 50 mg/kg |  |
| O=C(Nc1nccs1)c1c(C(F)(F)F)nc2ccc(C(F)(F)F)cc2c1O | 100 mg/kg |  |
| CCC(=O)OC(CC)c1nc2c(C(F)(F)F)cccc2c(O)c1C(=O)Nc1nccs1 (stereo in doubt; 104) |  | ED50 (Mus musculus): 15 mg/kg; ED50 (Rattus norvegicus [2]): 0.6 mg/kg |
| CC(C)(C)c1nc2c(C(F)(F)F)cccc2c(O)c1C(=O)Nc1nccs1 | > 100 mg/kg |  |
| C[C@H](N)c1nc2c(C(F)(F)F)cccc2c(O)c1C(=O)Nc1nccs1 | 30 mg/kg | ED50 (Rattus norvegicus [2]; [5]): 7 mg/kg |

| Structure (SMILES) | ED50 (Mus musculus; [4]) | further results |
| --- | --- | --- |
| O=C(Nc1nccs1)c1cnc2ccc(Cl)cc2c1O | 50 mg/kg |  |
| O=C(Nc1nccs1)c1cnc2c(OC(F)(F)F)cccc2c1O | > 50 mg/kg |  |
| CCC(O)c1nc2c(C(F)(F)F)cccc2c(O)c1C(=O)Nc1nccs1 (stereo in doubt; 90) |  | ED50 (Mus musculus): >20 mg/kg; ED50 (Rattus norvegicus [2]): >5 mg/kg |
| CC(O)c1nc2c(C(F)(F)F)cccc2c(O)c1C(=O)Nc1nccs1 (centres undefined) | 1.2 mg/kg | ED50 (Rattus norvegicus [3]): ≥ 5 mg/kg |
| O=C(Nc1nccs1)c1c(C(F)(F)F)nc2c(F)cccc2c1O | 5 mg/kg |  |
| COc1cccc2c(O)c(C(=O)Nc3nccs3)cnc12 | > 50 mg/kg |  |
| O=C(Nc1nccs1)c1c(C(F)(F)C(F)(F)F)nc2c(C(F)(F)F)cccc2c1O | 20 mg/kg |  |
| O=C(Nc1ccccc1)c1cnc2c(C(F)(F)F)cccc2c1O | > 50 mg/kg |  |
| O=C(Nc1ncco1)c1c(C(Cl)Cl)nc2c(C(F)(F)F)cccc2c1O | > 25 mg/kg | ED50 (Rattus norvegicus [1]): inactive |
| CC(C)Cc1nc2c(C(F)(F)F)cccc2c(O)c1C(=O)Nc1nccs1 | 30 mg/kg |  |
| O=C(Nc1nccs1)c1c(C(F)(F)F)nc2c(Cl)cccc2c1O | 2 mg/kg |  |
| O=C(Nc1ncccn1)c1cnc2c(C(F)(F)F)cccc2c1O | 50 mg/kg |  |
| O=C(Nc1nccs1)c1c(C(F)(F)F)nc2cccc(C(F)(F)F)c2c1O | 20 mg/kg |  |
| CCC(O)c1nc2c(C(F)(F)F)cccc2c(O)c1C(=O)Nc1ccccn1 (centres undefined) | 20 mg/kg | ED50 (Rattus norvegicus [2]; [5]): ≥ 15 mg/kg |
| O=C(Nc1nccs1)c1cnc2ccccc2c1O | > 10 mg/kg |  |
| O=C(Nc1nccs1)c1c(C(F)(F)F)nc2cc(Cl)ccc2c1O | > 25 mg/kg |  |
| CC(O)c1nc2ccccc2c(O)c1C(=O)Nc1nccs1 (centres undefined) | > 100 mg/kg | ED50 (Rattus norvegicus [2]; [5]): > 5 mg/kg |
| O=C(Nc1nccs1)c1c(C(F)(F)F)nc2c(SC(F)(F)F)cccc2c1O | 4 mg/kg |  |
| O=C(Nc1nccs1)c1cnc2c(SC(F)(F)F)cccc2c1O | > 50 mg/kg |  |
| O=C(Nc1nccs1)c1c(C(F)(F)F)nc2ccc(Cl)cc2c1O | > 25 mg/kg |  |
| CC[C@H](NC(C)=O)c1nc2c(C(F)(F)F)cccc2c(O)c1C(=O)Nc1nccs1 | 5 mg/kg | ED50 (Rattus norvegicus [2]; [5]): 1.5 mg/kg |
| Cn1nccc1NC(=O)c1cnc2c(C(F)(F)F)cccc2c1O | 50 mg/kg |  |
| CC(C)C(O)c1nc2c(C(F)(F)F)cccc2c(O)c1C(=O)Nc1nccs1 (centres undefined) | 20 mg/kg | ED50 (Rattus norvegicus [3]): 0.4 mg/kg |
| CC(C)C(O)c1nc2c(C(F)(F)F)cccc2c(O)c1C(=O)Nc1ccccn1 (centres undefined) | > 50 mg/kg | ED50 (Rattus norvegicus [2]; [5]): 5 mg/kg |
| COc1ccc2nc(C(F)(F)F)c(C(=O)Nc3nccs3)c(O)c2c1 | 30 mg/kg |  |
| CC(=O)OC(c1nc2c(C(F)(F)F)cccc2c(O)c1C(=O)Nc1nccs1)C(C)C (centres undefined) | > 100 mg/kg | ED50 (Rattus norvegicus [2]; [5]): ≥ 5 mg/kg |
| O=C(Nc1nccs1)c1cnc2cc(C(F)(F)F)ccc2c1O | 100 mg/kg |  |

| Structure (SMILES) | ED50 (Mus musculus; [4]) | further results |
| --- | --- | --- |
| O=C(Nc1nccs1)c1cnc2ccc(C(F)(F)F)cc2c1O | 40 mg/kg |  |
| O=C(Nc1nccs1)c1c(C(Cl)Cl)nc2c(Cl)cccc2c1O | 25 mg/kg | ED50 (Rattus norvegicus [1]): inactive |
| O=C(Nc1nccs1)c1c(C(F)F)nc2c(C(F)(F)F)cccc2c1O | 5 mg/kg |  |
| O=C(Nn1ccnn1)c1cnc2c(C(F)(F)F)cccc2c1O | > 50 mg/kg |  |
| O=C(Nc1ccccn1)c1c(C(Cl)Cl)nc2c(C(F)(F)F)cccc2c1O | 20 mg/kg |  |
| CC(C)[C@H](N)c1nc2c(C(F)(F)F)cccc2c(O)c1C(=O)Nc1nccs1 | > 100 mg/kg | ED50 (Rattus norvegicus [2]; [5]): ≥ 5 mg/kg |
| CCc1nc2c(C(F)(F)F)cccc2c(O)c1C(=O)Nc1ncco1 | 15 mg/kg |  |
| CCc1nc2c(C(F)(F)F)cccc2c(O)c1C(=O)Nc1nccn1C | 50 mg/kg |  |
| O=C(Nc1nccs1)c1c(C(Cl)Cl)nc2c(F)cccc2c1O | 25 mg/kg | ED50 (Rattus norvegicus [1]): inactive |
| CCCc1nc2c(C(F)(F)F)cccc2c(O)c1C(=O)Nc1nccs1 | 15 mg/kg |  |
| CCC(OC(=O)c1cccnc1)c1nc2c(C(F)(F)F)cccc2c(O)c1C(=O)Nc1nccs1 (centres undefined) | > 20 mg/kg | ED50 (Rattus norvegicus [2]; [5]): > 1 mg/kg |
| CCC(OC(=O)/C=C/c1ccccc1)c1nc2c(C(F)(F)F)cccc2c(O)c1C(=O)Nc1nccs1 (centres undefined) | > 100 mg/kg | ED50 (Rattus norvegicus [2]; [5]): 10 mg/kg |
| O=C(Nc1nccs1)c1c(C(Cl)Cl)nc2ccc(Cl)cc2c1O | 25 mg/kg |  |
| O=C(Nc1nccs1)c1c(CCl)nc2c(C(F)(F)F)cccc2c1O | 25 mg/kg | ED50 (Rattus norvegicus [1]): inactive |
| Cc1cc(NC(=O)c2c(C(F)(F)F)nc3c(C(F)(F)F)cccc3c2O)no1 | > 50 mg/kg |  |
| CC(Cl)c1nc2c(C(F)(F)F)cccc2c(O)c1C(=O)Nc1nccs1 (centres undefined) |  | ED50 (Mus musculus; read-out: ED50): 25 mg/kg |
| O=C(Nc1nccs1)c1c(C(F)(F)F)nc2cc(C(F)(F)F)ccc2c1O | 5 mg/kg |  |
| O=C(Nc1ncco1)c1c(C(F)(F)F)nc2c(C(F)(F)F)cccc2c1O | > 100 mg/kg |  |
| CCC(=O)OC(CC)c1nc2c(C(F)(F)F)cccc2c(O)c1C(=O)Nc1nccs1 (stereo in doubt; 103) |  | ED50 (Mus musculus): >50 mg/kg; ED50 (Rattus norvegicus [2]): >5 mg/kg |
| O=C(Nc1nccs1)c1c(C(Cl)Cl)nc2ccccc2c1O | > 25 mg/kg |  |
| Cn1ccnc1NC(=O)c1cnc2c(C(F)(F)F)cccc2c1O | 16 mg/kg |  |
| O=C(Nc1ncco1)c1cnc2c(C(F)(F)F)cccc2c1O | > 100 mg/kg |  |
| O=C(Nc1nccs1)c1c(C(F)(F)F)nc2c([S+]([O-])C(F)(F)F)cccc2c1O (centres undefined) | 20 mg/kg |  |
| CCc1nc2c(C(F)(F)F)cccc2c(O)c1C(=O)Nc1ccccn1 | 18 mg/kg |  |
| O=C(Nc1nccs1)c1cnc2c(Cl)cccc2c1O | 100 mg/kg |  |
